Assay results from different studies.
Lines come from different studies, so protocols differ.
Target: Rhodopsin kinase GRK7 (GRK7, Homo sapiens, UniProt Q8WTQ7)
One construct used (Q8WTQ7 1-553): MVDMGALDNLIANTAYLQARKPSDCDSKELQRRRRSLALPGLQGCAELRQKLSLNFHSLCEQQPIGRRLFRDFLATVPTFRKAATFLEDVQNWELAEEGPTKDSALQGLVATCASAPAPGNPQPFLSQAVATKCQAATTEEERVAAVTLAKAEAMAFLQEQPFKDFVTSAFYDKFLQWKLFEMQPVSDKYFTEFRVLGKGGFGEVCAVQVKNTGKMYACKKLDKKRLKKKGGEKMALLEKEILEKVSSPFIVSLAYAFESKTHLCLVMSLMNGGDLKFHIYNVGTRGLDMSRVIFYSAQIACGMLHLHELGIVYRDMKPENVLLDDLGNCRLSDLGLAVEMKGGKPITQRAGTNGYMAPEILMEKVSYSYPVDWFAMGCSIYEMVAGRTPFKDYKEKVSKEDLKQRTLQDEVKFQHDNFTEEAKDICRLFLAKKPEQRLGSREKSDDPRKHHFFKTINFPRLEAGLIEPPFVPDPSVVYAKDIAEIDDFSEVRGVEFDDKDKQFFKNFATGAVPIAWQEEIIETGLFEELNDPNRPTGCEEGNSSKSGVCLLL

COc1cc2ncnc(Nc3ccc(Oc4ccccc4)cc3C)c2cc1OC
inhibition (enzyme activity; inhibitor; 1 µM): -3%

O=C1Nc2ccc(Cl)cc2C1=Cc1cc(Cl)c(O)c(Cl)c1
remaining signal (cell-free assay; 0.5 µM): 97.3%

CCCOc1ccc(OC)c(F)c1C(=O)c1ccc(C(=O)N[C@@H]2CNC[C@H]2NC(=O)c2ccc3[nH]ncc3c2)cc1
remaining activity (enzyme activity; inhibitor; 10 µM): 107%

CCC(=O)N[C@H]1CC[C@@H](C(=O)N(C)c2ccc(-c3nc4ccccc4o3)cc2)C1
remaining binding (cell-free assay; competition with immobilised ligand; 1 µM): 82%

O=C1NC(=O)c2cc(Nc3ccc(F)cc3)c(Nc3ccc(F)cc3)cc21
remaining signal (cell-free assay; 0.5 µM): 106%

CCCOc1ccc([C@H]2[C@H](C(=O)O)[C@@H](c3ccc4c(c3)OCO4)CN2CC(=O)Nc2c(CC)cccc2CC)cc1
remaining binding (cell-free assay; competition with immobilised ligand; 1 µM): 100%

O=C(Nc1cnn(-c2csc(C(=O)NC3COC3)c2)c1)Nc1ccccc1Cl
remaining activity (enzyme activity; inhibitor; 5 µM): 96.4%

CC(C)(C)c1nc(-c2cccc(NS(=O)(=O)c3c(F)cccc3F)c2F)c(-c2ccnc(N)n2)s1
remaining activity (enzyme activity; inhibitor; radiometric; 1 µM): 76%

O=C(N1CCS(=O)(=O)CC1)N1C[C@H](c2ccc(OC(F)(F)F)cc2)C[C@H](c2nc(C3CC3)no2)C1
remaining binding (cell-free assay; competition with immobilised ligand; 1 µM): 100%

N#CCCc1ccc2c(c1)-c1[nH]c3ccc([N+](=O)[O-])cc3c1CC(=O)N2
remaining signal (cell-free assay; 0.5 µM): 97.7%

Cc1cnc(NC2CCOCC2)nc1-n1cnc(C(=O)NC(CN)c2cc(F)cc(Cl)c2)c1 (stereo not drawn)
remaining activity (enzyme activity; inhibitor; radiometric; 1 µM): 85%

Cc1nc(Cc2cccc(C(F)(F)F)c2)sc1-c1ccc(C(N)=O)nc1
remaining binding (cell-free assay; competition with immobilised ligand; 1 µM): 100%

Cc1ccc(NC(=O)c2ccc(C)c(C(F)(F)F)c2)cc1C#Cc1nn(C2CCC(O)CC2)c2ncnc(N)c12 (stereo not drawn)
remaining signal (cell-free assay; 10 µM): 101%

Cc1cc(NC(=O)c2cccc3cc(-c4cccc5[nH]nc(N)c45)ccc23)ccc1F
activity vs control (enzyme activity; inhibitor; 0.1 µM): 114%

O=C(O)[C@@H]1[C@@H](Cn2nnc3ccccc3c2=O)CC[C@H]1C(=O)c1ccc(OCCC2CCOCC2)cc1
remaining binding (cell-free assay; competition with immobilised ligand; 1 µM): 100%

Nc1ncnc2occ(-c3ccc(NC(=O)Nc4cc(C(F)(F)F)ccc4F)cc3)c12
remaining signal (cell-free assay; inhibitor; 20 µM): 77%

Cc1sc(C(=O)NC2COC2)cc1-n1cc(NC(=O)Nc2c(F)cccc2Cl)cn1
remaining activity (enzyme activity; inhibitor; 10 µM): 99.9%

COc1cc(Cl)c(C(=O)N[C@@H](CN[C@H]2CC[C@@H](N)CC2)Cc2ccc(C#N)cc2)cc1-c1ccc(CN[C@H](C)c2ccc(C)cc2)o1
remaining activity (enzyme activity; inhibitor; 1 µM): 102%
